In ChEMBL document CHEMBL3132745, “Synthesis and Antimicrobial Activities of His(2-aryl)-Arg and Trp-His(2-aryl) Classes of Dipeptidomimetics” (Medchemcomm, 2014):
Values after ≈ are worked out from the molar mass of the structure shown. Active and inactive are the calls of the source.

Key:
Candida albicans = test: Antifungal activity against Candida albicans assessed as growth inhibition; type: functional, organism-based
BT-549 = test: Cytotoxicity against human BT549 cells assessed as cell viability after 48 hrs by neutral red uptake assay; type: cell-based; conditions: bt-549, 48 h
Method in brief: (§1)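 Neutral red uptake assay on human cancer lines (SK-MEL, KB, BT-549, SK-OV-3) and noncancerous mammalian cells (VERO, LLC-PK1). Highest tested concentration was 10 µg/mL.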

Cryptococcus neoformans [1] = test: Antifungal activity against Cryptococcus neoformans ATCC 90113 assessed as growth inhibition after 70-74 hrs by CLSI method; type: functional, organism-based; conditions: Cryptococcus neoformans, ATCC 90113; for IC50: read-out: IC50
KB = test: Cytotoxicity against human KB cells assessed as cell viability after 48 hrs by neutral red uptake assay; type: cell-based; method in brief: as §1
Staphylococcus aureus [2] = test: Antibacterial activity against Staphylococcus aureus ATCC 29213 assessed as growth inhibition after 16-20 hrs by CLSI method; type: functional, organism-based
Nakaseomyces glabratus = test: Antifungal activity against Candida glabrata assessed as growth inhibition; type: functional, organism-based
Pichia kudriavzevii = test: Antifungal activity against Candida krusei assessed as growth inhibition; type: functional, organism-based
Vero = test: Cytotoxicity against african green monkey Vero cells assessed as cell viability after 48 hrs by neutral red uptake assay; type: cell-based; conditions: chlorocebus sabaeus; method in brief: as §1
[3] = Selectivity index, ratio of cytotoxicity against african green monkey Vero cells to IC50 for Cryptococcus neoformans ATCC 90113; type: toxicity, cell-based; conditions: read-out: Selectivity Index
LLC-PK1 = test: Cytotoxicity against pig LLC-PK1 cells assessed as cell viability after 48 hrs by neutral red uptake assay; type: cell-based, Sus scrofa; conditions: llc-pk1, 48 h; method in brief: as §1
Escherichia coli = test: Antibacterial activity against Escherichia coli ATCC 35218 assessed as growth inhibition after 16-20 hrs by CLSI method; type: functional, organism-based
[4] = Selectivity index, ratio of cytotoxicity against human SK-MEL cells to IC50 for Cryptococcus neoformans ATCC 90113; type: toxicity, cell-based; conditions: read-out: Selectivity Index
SK-OV-3 = test: Cytotoxicity against human SKOV3 cells assessed as cell viability after 48 hrs by neutral red uptake assay; type: cell-based; conditions: sk-ov-3, 48 h; method in brief: as §1
Staphylococcus aureus [5] = test: Antibacterial activity against methicillin-resistant Staphylococcus aureus ATCC 33591 assessed as growth inhibition after 16-20 hrs by CLSI method; type: functional, organism-based
SK-MEL = test: Cytotoxicity against human SK-MEL cells assessed as cell viability after 48 hrs by neutral red uptake assay; type: cell-based; method in brief: as §1
[6] = Selectivity index, ratio of cytotoxicity against human SKOV3 cells to IC50 for Cryptococcus neoformans ATCC 90113; type: toxicity, cell-based, SK-OV-3; conditions: read-out: Selectivity Index
[7] = Selectivity index, ratio of cytotoxicity against human BT549 cells to IC50 for Cryptococcus neoformans ATCC 90113; type: toxicity, cell-based, BT-549; conditions: read-out: Selectivity Index
Aspergillus fumigatus = test: Antifungal activity against Aspergillus fumigatus assessed as growth inhibition; type: functional, organism-based
[8] = Selectivity index, ratio of cytotoxicity against pig LLC-PK1 cells to IC50 for Cryptococcus neoformans ATCC 90113; type: toxicity, cell-based; conditions: read-out: Selectivity Index
[9] = Selectivity index, ratio of cytotoxicity against human KB cells to IC50 for Cryptococcus neoformans ATCC 90113; type: toxicity, cell-based; conditions: read-out: Selectivity Index
Cryptococcus neoformans [10] = test: Ratio of amphotericin IC50 to compound IC50 for Cryptococcus neoformans ATCC 90113 after 70-74 hrs by CLSI method; type: functional
Cryptococcus neoformans [11] = test: Ratio of amphotericin MIC to compound MIC for Cryptococcus neoformans ATCC 90113 after 70-74 hrs by CLSI method; type: functional
Cryptococcus neoformans [12] = test: Ratio of amphotericin MFC to compound MFC for Cryptococcus neoformans ATCC 90113 after 70-74 hrs by CLSI method; type: functional
[13] = Staphylococcus aureus, ATCC 33591
[14] = Staphylococcus aureus, ATCC 33591, read-out: IC50

SMILES	growth inhibition (GI) (Candida albicans)	Activity (BT-549) [µg/mL]	MFC (Cryptococcus neoformans [1]) [mg/L]	MIC (Cryptococcus neoformans [1]) [mg/L]	IC50 (Cryptococcus neoformans [1]) [mg/L]	Activity (KB) [µg/mL]	IC50 (Staphylococcus aureus [2]) [mg/L]	MIC (Staphylococcus aureus [2])	growth inhibition (GI) (Nakaseomyces glabratus)	growth inhibition (GI) (Pichia kudriavzevii)	Activity (Vero) [µg/mL]	selectivity ratio [3]	Activity (LLC-PK1) [µg/mL]	growth inhibition (GI) (Escherichia coli)	selectivity ratio [4]	Activity (SK-OV-3) [µg/mL]	MBC (Staphylococcus aureus [5])	Activity (SK-MEL) [µg/mL]	selectivity ratio [6]	selectivity ratio [7]	further results
N=C(N)NCCC[C@H](NC(=O)[C@@H](N)Cc1c[nH]c(-c2ccc(-c3ccccc3)cc2)n1)C(=O)NCc1ccccc1	inactive	> 10	0.31 (≈ 0.561 µM)	0.31 (≈ 0.561 µM)	0.2 (≈ 0.362 µM)	> 10	12.8 (≈ 23.2 µM)	inactive	inactive	inactive	> 10	> 50	> 10	inactive	> 50	> 10	inactive	> 10	> 50	> 50	MBC (Staphylococcus aureus [2]): inactive; IC50 (Staphylococcus aureus [5]): Not Active; MIC (Staphylococcus aureus [5]): inactive; growth inhibition (GI) (Aspergillus fumigatus): inactive; selectivity ratio [8]: > 50; selectivity ratio [9]: > 50
CC(C)(C)OC(=O)N[C@@H](Cc1c[nH]c(-c2ccc(-c3ccccc3)cc2)n1)C(=O)N[C@@H](CCCNC(=N)N)C(=O)NCc1ccccc1	inactive	> 10	2.5 (≈ 3.83 µM)	2.5 (≈ 3.83 µM)	1.09 (≈ 1.67 µM)	> 10	7.3 (≈ 11.2 µM)	10 mg/L (≈ 15.3 µM)	inactive	inactive	> 10	> 9.2	> 10	inactive	> 9.2	> 10	inactive	> 10	> 9.2	> 9.2	MIC (Staphylococcus aureus [5]; [13]): 20 mg/L (≈ 30.6 µM); IC50 (Staphylococcus aureus [5]; [14]): 8.97 mg/L (≈ 13.7 µM); growth inhibition (GI) (Aspergillus fumigatus): inactive; selectivity ratio [8]: > 9.2; selectivity ratio [9]: > 9.2
CC(C)(C)c1ccc(-c2nc(C[C@H](NC(=O)[C@@H](N)Cc3c[nH]c4ccccc34)C(=O)NCc3ccccc3)c[nH]2)cc1	inactive	> 10	10 (≈ 17.8 µM)	10 (≈ 17.8 µM)	4.53 (≈ 8.05 µM)	> 10	11.7 (≈ 20.7 µM)	20 mg/L (≈ 35.5 µM)	inactive	inactive	> 10	> 2.21	> 10	inactive	> 2.21	> 10	inactive	> 10	> 2.21	> 2.21	MBC (Staphylococcus aureus [2]): inactive; IC50 (Staphylococcus aureus [5]): Not Active; MIC (Staphylococcus aureus [5]): inactive; growth inhibition (GI) (Aspergillus fumigatus): inactive; selectivity ratio [8]: > 2.21; selectivity ratio [9]: > 2.21
CC(C)(C)OC(=O)N[C@@H](Cc1c[nH]c(-c2ccc(C(C)(C)C)cc2)n1)C(=O)N[C@@H](CCCNC(=N)N)C(=O)NCc1ccccc1	inactive	> 10	2.5 (≈ 3.95 µM)	2.5 (≈ 3.95 µM)	2.42 (≈ 3.82 µM)	> 10	5.95 (≈ 9.4 µM)	10 mg/L (≈ 15.8 µM)	inactive	inactive	> 10	> 4.1	> 10	inactive	> 4.1	> 10	inactive	> 10	> 4.1	> 4.1	MBC (Staphylococcus aureus [2]): inactive; MIC (Staphylococcus aureus [5]; [13]): 20 mg/L (≈ 31.6 µM); IC50 (Staphylococcus aureus [5]; [14]): 9.32 mg/L (≈ 14.7 µM); growth inhibition (GI) (Aspergillus fumigatus): inactive; selectivity ratio [8]: > 4.1; selectivity ratio [9]: > 4.1
CC(C)(C)c1ccc(-c2nc(C[C@H](N)C(=O)N[C@@H](CCCNC(=N)N)C(=O)NCc3ccccc3)c[nH]2)cc1	inactive	> 10	0.31 (≈ 0.582 µM)	0.31 (≈ 0.582 µM)	0.16 (≈ 0.3 µM)	> 10	15.9 (≈ 29.8 µM)	inactive	inactive	inactive	> 10	> 62.5	> 10	inactive	> 62.5	> 10	inactive	> 10	> 62.5	> 62.5	MBC (Staphylococcus aureus [2]): inactive; Ratio IC50 (Cryptococcus neoformans [10]): >4; Ratio (Cryptococcus neoformans [11]): >4; Ratio (Cryptococcus neoformans [12]): >4; IC50 (Staphylococcus aureus [5]): Not Active; MIC (Staphylococcus aureus [5]): inactive; growth inhibition (GI) (Aspergillus fumigatus): inactive; selectivity ratio [8]: > 62.5; selectivity ratio [9]: > 62.5
